# From PubChem BioAssay
# Rpn11 block = inhibitors of human proteasome Rpn11; human 26S proteasome, Ub4-pepOG fluorescence polarization; 20S core pre-blocked with epoxomicin; calls only at 20 µM; 360,000 compounds, 0.59% hits;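 active = inhibition at 20 µM, scaled to each plate's controls, above about 33%, limit read from the data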
# TPT1 inhibitor = inhibitors of Candida albicans tRNA 2'-phosphotransferase TPT1; AID 1962; 300,000 compounds, 0.81% hits; recombinant caTPT1, FP RNA substrate dephosphorylation; inhibition, % at 5 µM;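 active = inhibition above the mean of all tested compounds plus 3 SD, set per screening campaign, cut at about 24% in these data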;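 also: plate controls were DMSO alone for no effect and ferristatin control at 100 nM for full effect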
# CRFR2-BP antag = CRF-BP/CRF-R2 complex antagonism; HEK293 CRF-R2/CRF-BP, CRF-induced calcium fluorescence; inhibition, % at 11.8 µM; 350,000 compounds, 0.59% hits; AID 588475;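 active = inhibition of the ligand-induced calcium signal above about 50% at the single tested concentration, limit read from the data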
# CSN deneddyl inh = inhibitors of human CSN-mediated cullin deneddylation; 360,000 compounds, 0.38% hits; Purified CSN, SCF-Nedd8-OG deneddylation, fluorescence polarization; inhibition, % at 12.5 µM; Q92905;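 active = pattern-corrected inhibition above about 35%, with an unprinted fluorescence ratio check between 0.5 and 1.5, limit read from the data, passing the limit was not always enough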;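 also: 0% = enzyme with substrate and 100% = substrate without enzyme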
# Target sequence (Q92905 whole entry, looked up, one chain of several): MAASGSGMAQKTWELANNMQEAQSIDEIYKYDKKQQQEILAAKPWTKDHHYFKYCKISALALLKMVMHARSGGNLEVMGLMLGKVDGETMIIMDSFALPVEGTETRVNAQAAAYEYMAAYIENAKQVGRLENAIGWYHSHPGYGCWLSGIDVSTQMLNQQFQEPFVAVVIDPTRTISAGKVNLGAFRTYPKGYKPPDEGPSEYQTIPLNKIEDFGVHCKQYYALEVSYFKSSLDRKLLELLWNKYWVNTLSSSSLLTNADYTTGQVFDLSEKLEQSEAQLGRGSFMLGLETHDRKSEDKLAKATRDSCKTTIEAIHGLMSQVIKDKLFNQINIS
#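 Assay system: purified human Csn5 enzyme expressed in HEK293T cells; Input: 0.24 nM Csn5 enzyme, final concentration; Reagent: 10 nM SCFSkp2-Nedd8OG; Compound dosing: 12.5 µM single point; Times: reaction 90 min, room temperature; Technique: fluorescence polarization readout.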
# HNF4A DNA FP = change in binding of human HNF4 alpha to DNA. AID 1224865. activity change, % at 10 µM. HNF4a-FITC DNA binding, fluorescence polarization, 1 h. 360,000 compounds, 0.3% hits; in the data active = activity change above about 30%, passing the limit was not always enough
# CRFBP-R2 agonist = CRF-BP/CRF-R2 complex agonism; HEK293 CRF-R2/CRF-BP, calcium dye fluorescence (FLIPR); percent of saturating CRF peptide response; activation, % at 13.2 µM; 350,000 compounds, 0.46% hits;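 active = activation of at least 50%, plus an integration ratio under a set limit after plate pattern correction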;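 also: plate controls were neutral control wells without compound for no effect and CRF at EC100 for full effect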
# The depositor's hits bear a star; i = inactive; nt = not tested or not shown; + = active, no number; ! = not active in a repeat. Sampled rows, rich in hits. Any-hit rate of the full collection: about 2.3%.
SMILES,Rpn11 block,TPT1 inhibitor,CRFR2-BP antag,CSN deneddyl inh,HNF4A DNA FP,CRFBP-R2 agonist
COc1ccccc1C(O)(c1ccccc1)C(CN1CCOCC1)c1ccccc1 (stereo not given),i,-3,14,2,0,-1
CC(=O)c1cccc(Nc2nc3ccccc3n3cnnc23)c1,i,-1,116*,3,2,-1
CCOCc1cc(CN2CCCC(CNC(=O)c3ccco3)C2)ccc1OC (stereo not given),i,-2,76*,-4,-1,-1
COc1ccc(OC)c(S(=O)(=O)N2c3ccccc3CC2C)c1 (stereo not given),i,2,53*,0,4,-2
O=C(Nc1ccccc1)c1cn2ccccc2n1,i,0,35,-5,0,1
CCCCN1C(=O)/C(=C/C=C2\Oc3ccccc3N2CC)SC1=S,nt,nt,-365,6,117,287*
C#CCOCCOCCOCCNc1nc(N2CCN(C(=O)CCCCCCCCCCNC(=O)[C@H](CCCCN)n3cc(C)nn3)CC2)nc(N2CCN(C(=O)CCCCCCCCCCNC(=O)[C@@H]([C@H](C)CC)n3cc(CCCCCN)nn3)CC2)n1,+,-3,nt,111*,165,nt
CCOc1ccc(CNC(=O)CCn2c(=O)oc3ccccc32)cc1,i,5,28,0,3,-3
CCC(=O)NCc1cc(-c2nn(C)c(=O)c3ccccc23)ccc1C,i,1,-3,-3,1,1
COC(=O)c1cnn(-c2nc(-c3ccccc3)cs2)c1N,i,-1,-34,3,0,-1
Cn1cccc1Cc1nnc(SCC(=O)Nc2cccc(Cl)c2)n1-c1ccc(F)cc1,i,2,-5,-4,0,-1
CCOc1cc(/C=N/NC(=O)c2ccccn2)ccc1OC(=O)c1ccc(F)cc1,i,3,-1,-2,-1,1
C/C=C\C=C/C(=O)Nc1cccc(C2=NOC3(C2)C[C@@H](C(N)=O)N(C(=O)/C=C/C=C\C)C3)c1 (stereo not given in full),+,5,7,64*,-41,1
CCOC(=O)c1ccc(NC(=S)N2CCSC2c2ccc(Cl)cc2)cc1 (stereo not given),i,-5,-106,-4,1,120*
Cc1ccc(CN2CCN(CCCn3cnc4c(OCc5ccccc5)ncnc43)CC2)cc1,i,nt,9,4,-1,3
CCN(CC)C(=O)Cn1c(=O)c2ccccc2n2c(=S)sc(-c3cccc(C)c3)c12,i,4,-123,33,16,55*
CCOC(=O)Cn1c(=O)n(C2CCCC2)c(=O)c2ccccc21,i,-3,38,1,-4,1
Cn1nc(-c2ccc(C(=O)Nc3ccc(F)cc3)cc2)c2ccccc2c1=O,i,-1,-14,44*,1,2
O=C(N/N=C1\CCCc2ccccc21)c1cccc([N+](=O)[O-])c1,i,1,-14,-2,3,-3
COCCNC(=S)N1CCc2cc(OC)c(OC)cc2C1COc1ccc(C(C)C)cc1 (stereo not given),i,-2,50*,-15,0,-2
NC1=NC[C@H](Cc2ccccc2)N1CCc1cccc(F)c1,i,-2,21,63*,10,0
Nc1c(Br)cc(Br)c(N2CCCC2=O)c1Br,i,2,0,3,-4,3
Oc1ccc(C=Nc2ccc(N3CCOCC3)cc2)c(O)c1,i,0,-9,10,2,8
Oc1ccc(Cl)cc1-c1cc(-c2ccco2)[nH]n1,i,3,-20,45*,3,4
O=c1cc(-c2ccco2)oc2c1ccc1ccccc12,i,1,-13,39*,3,-2
SMILES,Rpn11 block,TPT1 inhibitor,CRFR2-BP antag,CSN deneddyl inh,HNF4A DNA FP,CRFBP-R2 agonist
Cc1cc(N2CC(C(=O)NCc3cccs3)CC2=O)ccc1C(C)C (stereo not given),i,1,-2,-1,1,1
CCOC(=O)C1=C(c2ccccc2)NC(=O)NC1c1ccc(N(C)C)cc1 (stereo not given),i,-2,0,2,1,-1
CC(CCC(=O)Nc1nncs1)C(=O)O (stereo not given),i,1,2,-2,0,-4
COc1cccc(NS(=O)(=O)c2cn(C)c(=O)n(C)c2=O)c1,i,0,4,-1,-1,-1
Cc1ccccc1Cn1cccc1/C=C1/C(=N)N2C=CSC2=NC1=O,nt,19,55*,41*,5,-1
Cc1nn(C)c(C(=O)N/N=C/c2cccc(Oc3ccccc3)c2)c1Br,i,1,-54,-7,-1,58*
Nc1ncnc(NNC(=O)CNC(=O)c2c(F)cccc2Cl)c1[N+](=O)[O-],i,-1,101*,-4,-6,3
Nc1nc2ncccn2c1-c1ccc(F)cc1,nt,nt,nt,-3,-5,nt
CC(=O)Cc1nsc(NC(=O)c2ccc(-c3ccc(Cl)cc3Cl)o2)n1,i,-6,8,0,3,-1
CCn1c(SCC(=O)Nc2oc(-c3ccccc3)c(-c3ccccc3)c2C#N)nnc1-c1cc(OC)cc(OC)c1,i,-2,12,70*,14,0
COc1ccc(N2C(=O)c3ccccc3C2=O)cc1,i,-1,24,2,-6,-2
CC(=O)N1CCc2cc(Br)cc(S(=O)(=O)N3CCCCC3)c21,i,-7,4,0,-4,0
CCOC(=O)C1CCN(c2cc3c(cc2NC(=O)c2cc(OC)ccc2Br)n(C)c(=O)n3C)CC1,i,-5,72*,1,-2,-6
O=C(NN1C(=O)CSC1=S)c1cccnc1,nt,0,77*,10,31,-2
Cc1ccc(N(C(=O)c2csnn2)C(C(=O)NC2CCCCC2)c2ccccn2)cc1 (stereo not given),i,-4,9,3,0,-1
O=C(c1ccc(Br)cc1)N1CCC(C(=O)N2CCN(Cc3ccccc3)CC2)CC1,i,nt,5,3,-1,6
CCn1c(COc2cccc(OC)c2)nnc1SCC(=O)NCC1CCCO1 (stereo not given),i,1,-10,5,-1,-1
COc1ccc(C(=O)NC(=S)NNC(=O)c2ccccc2O)cc1,i,-4,3,0,-1,59*
CC[C@@]12C(=O)N(c3ccccc3)C(=O)N1[C@H](c1ccc(OC)cc1)[C@@H]1C(=O)N(C(C)(C)C)C(=O)[C@@H]12,i,1,-3,0,3,0
Cc1ccc([N+](=O)[O-])cc1N=Nc1c(-c2ccc([N+](=O)[O-])cc2)[nH]n(C(N)=S)c1=O,i,nt,112*,0,-38,51*
COc1ccc(C2C(Oc3ccccc3C)C(=O)N2Cc2ccc(F)cc2)cc1OC (stereo not given),i,0,15,-4,-2,-2
COC(=O)COc1ccc(S(=O)(=O)NCc2ccco2)cc1,i,3,-4,0,-1,0
O=[N+]([O-])c1ccc(O)c(-c2cc(C(F)(F)F)nc(-c3ccccc3)n2)c1,i,5,59*,-3,-2,62*
CC(C)CN(CC(C)C)C(=O)CCCC(=O)N(CC(C)C)CC(C)C,i,-2,53*,-7,-2,7
